Data reported in publication PMC3848259 (Cellular signalling, 2013).
Entries after “also recorded” stand apart in the source; their conditions may differ.

Legend:
RGS4-Gαo binding [1] = target: T1, RGS4-Gαo binding (Rattus norvegicus, UniProt P49799); assay: Flow Cytometry Protein Interaction Assay; conditions: read-out: FCPIA IC50, compounds 100 nM-100 μM, three independent experiments
T1 sequence (P49799 52-205 limits assumed): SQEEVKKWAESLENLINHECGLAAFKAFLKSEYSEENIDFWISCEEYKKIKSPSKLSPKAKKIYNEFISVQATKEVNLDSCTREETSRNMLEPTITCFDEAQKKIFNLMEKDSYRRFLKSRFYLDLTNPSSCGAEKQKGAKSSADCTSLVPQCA
Method in brief: (§1)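 Multiplexed bead assay: biotinylated MBP-Δ51 RGS4, cysteine-free Δ51 RGS4 (seven RGS-box Cys→Ala) and His-tagged RGS8 (61–198) on separate streptavidin Luminex bead sets. Buffer 50 mM HEPES pH 7.4, 100 mM NaCl, 0.1% lubrol, 1% BSA. Test compound (100 nM–100 μM) for 15 min at RT. AlexaFluor532-Gαo (30 nM final) with GDP·AlF4 and 1 mM MgCl for 30 min at RT. Read by flow cytometry; nonlinear regression.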

[2] = test system: RGS4 in HEK293-FlpIn-TREx/M3R/RGS4 cells; assay: Cell-based calcium signaling assay in M3-R4 cells; set-up: species or system human; conditions: read-out: Cellular Activity IC50, Dox treated, carbachol-stimulated calcium
RGS4-Gαo binding [3] = target: T1, RGS4-Gαo binding; assay: FCPIA reversibility; conditions: 100 μM compound; for inhibition of RGS4-G-protein binding: FCPIA; for reversibility of RGS4 inhibition: beads washed three times, ten minute washing period
Method in brief: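 Biotinylated RGS4 on streptavidin Luminex beads preincubated 30 min at room temperature with 100 μM test compound or DMSO, then washed three times in 50 mM HEPES pH 7.4/100 mM NaCl/0.1% lubrol/1% BSA. Beads split: one set re-dosed with 100 μM compound, other DMSO. Each then mixed with AlexaFluor 532-Gαo (30 nM final) plus GDP·AlF4/1 mM MgCl. Binding read by flow cytometry. Three independent experiments.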

[4] = target: T2, RGS4 stimulation of Gαi1 (R178M/A326S) GTP hydrolysis (Rattus norvegicus, UniProt P49799); assay: Receptor-independent steady-state GTPase acceleration protein assay; type: biochemical; conditions: read-out: SS-GAP IC50; 200 nM Δ51 RGS4-MBP, 6 μM Gαi1 (R178M/A326S), 300 μM GTP
T2 sequence (P49799 52-205): T1 sequence (P49799 52-205 limits assumed)
Method in brief: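 Receptor-independent GTPase: Δ51 RGS4 (residues 52-205)-MBP with His-tagged Gαi1 R178M/A326S. Buffer: 50 mM HEPES pH 7.4, 100 mM NaCl, 0.01% Lubrol, 5 mM MgCl, 10 μg/mL BSA. Test compound in half-log steps, 100 nM–100 μM. Started with GTP; 120 min at room temperature. Quenched with HCl/malachite green plus citrate stabiliser, 20 min, then A630. IC50 by nonlinear regression; three independent experiments, duplicate wells.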

RGS7 = target: T3, RGS7 (Homo sapiens, UniProt P49802); assay: Multiplexed FCPIA, RGS7; type: binding; conditions: 100 nM to 100 μM, RGS7 lacks cysteine residues
T3 sequence (P49802 333-448 limits assumed): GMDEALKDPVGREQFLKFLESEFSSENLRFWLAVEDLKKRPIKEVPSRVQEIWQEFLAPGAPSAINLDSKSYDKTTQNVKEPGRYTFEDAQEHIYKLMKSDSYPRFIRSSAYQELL

RGS19 = target: T4, RGS19 (Homo sapiens, UniProt P49795); assay: Multiplexed FCPIA, RGS19; type: binding; conditions: 100 nM to 100 μM
T4 sequence (P49795 1-206 limits assumed): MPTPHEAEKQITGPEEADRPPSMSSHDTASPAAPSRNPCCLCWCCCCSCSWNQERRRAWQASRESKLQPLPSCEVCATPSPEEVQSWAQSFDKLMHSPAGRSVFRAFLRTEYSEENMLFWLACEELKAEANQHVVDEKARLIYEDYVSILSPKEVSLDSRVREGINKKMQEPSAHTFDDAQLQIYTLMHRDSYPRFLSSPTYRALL
Method in brief: (§2)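 Biotinylated RGS proteins (RGS16 full-length, RGS19 ΔC11, both MBP fusions) were each coupled to separate streptavidin Luminex bead sets and pooled per well. Buffer: 50 mM HEPES pH 7.4, 100 mM NaCl, 0.1% lubrol, 1% BSA. Test compound (100 nM–100 μM) or DMSO added for 15 min at room temperature. AlexaFluor 532-Gαo (30 nM final) with GDP·AlF4/1 mM MgCl added for 30 min. Flow-cytometric binding read; nonlinear regression.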

RGS16 = target: T5, RGS16 (Homo sapiens, UniProt O15492); assay: Multiplexed FCPIA, RGS16; type: binding; conditions: 100 nM to 100 μM
T5 sequence (O15492 1-202): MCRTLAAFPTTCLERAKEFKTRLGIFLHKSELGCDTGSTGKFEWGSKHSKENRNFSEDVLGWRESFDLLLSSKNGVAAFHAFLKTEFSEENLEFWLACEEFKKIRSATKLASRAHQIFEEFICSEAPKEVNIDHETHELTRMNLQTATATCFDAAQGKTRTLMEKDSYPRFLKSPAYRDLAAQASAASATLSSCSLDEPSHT
Method in brief: as §2

RGS4 (-Cys) = RGS4 (-Cys) (Homo sapiens, UniProt P49798, C132A/C148A/C183A/C197A/C204A/C71A/C95A); assay: Multiplexed FCPIA, RGS4 lacking cysteines; type: binding
Method in brief: as §1

RGS8 = target: T6, RGS8 (Homo sapiens, UniProt P57771); assay: Multiplexed FCPIA, RGS8; type: binding
T6 sequence (P57771 61-198 isoform P57771-2): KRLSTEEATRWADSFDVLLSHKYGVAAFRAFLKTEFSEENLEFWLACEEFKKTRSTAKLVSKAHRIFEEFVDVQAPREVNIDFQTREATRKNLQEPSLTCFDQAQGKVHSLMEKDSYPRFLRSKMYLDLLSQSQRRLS
Method in brief: as §1

RGS4 (-Cys), sequence (P49798 52-205 C71A/C95A/C132A/C148A/C183A/C197A/C204A limits assumed, species assumed): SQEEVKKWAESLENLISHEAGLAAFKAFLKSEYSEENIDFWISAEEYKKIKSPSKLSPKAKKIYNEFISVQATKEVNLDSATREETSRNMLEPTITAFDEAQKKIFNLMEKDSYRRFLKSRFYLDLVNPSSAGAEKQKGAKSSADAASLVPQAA

SMILES	IC50 (RGS4-Gαo binding [1]) [µM]	IC50 [2] [µM]	inhibition of RGS4-G-protein binding (RGS4-Gαo binding [3])	reversibility of RGS4 inhibition (RGS4-Gαo binding [3])	IC50 [4] [µM]	activity towards RGS7 (RGS7)	potency difference RGS4 versus RGS19 (RGS19) [fold]	activity against RGS16 (RGS16)	Inhibition of Gα binding to RGS4 (-Cys) (RGS4 (-Cys))	Inhibition of Gα binding to RGS8 (RGS8)
Cc1ccc(/C=C2\C(=O)NC(=S)N(c3ccc(F)cc3)C2=O)s1 [CID 1389577]	18.3	15	greater than 85%	more than 50%	10.9	showed activity towards RGS7; also recorded: activity was observed	–	–	–	–
COc1ccc(NC(=O)/C(Cl)=C(/Cl)[S+]([O-])Cc2ccccc2)cn1 (stereo not drawn) [CID 1472216]	1.7 ± 0.5	–	–	–	1.6 ± 0.4	–	–	–	–	–
CN1C(=O)/C(=C\c2ccc(Br)s2)C(=O)NC1=S [CID 1777233]	15.3	20	greater than 85%	more than 50%	9.4	–	2	–	–	–
O=C1NC(=S)N(c2ccccc2F)C(=O)/C1=C\c1cccs1 [CID 1905297]	27.9	23.8	greater than 85%	more than 50%	35.6	–	–	–	–	–
O=C1N=c2ccccc2=C1c1c(O)n(-c2cccc(F)c2)[nH]c1=O [CID 5428579]	8.2	35.5	greater than 85%	more than 50%	55.8	showed activity towards RGS7; also recorded: activity was observed	–	activity was observed	–	–
Br.CCCN1CCc2cc(O)cc3c2[C@H]1Cc1ccc(O)c(O)c1-3 [CID 10069059]	–	–	–	–	–	–	–	–	Inhibition of Gα binding to RGS4 (-Cys) or RGS8 occurred	Inhibition of Gα binding to RGS4 (-Cys) or RGS8 occurred
Br.CN1CCc2cc(O)cc3c2[C@H]1Cc1ccc(O)c(O)c1-3 [CID 11957531]	–	–	–	–	–	–	–	–	Inhibition of Gα binding to RGS4 (-Cys) or RGS8 occurred	Inhibition of Gα binding to RGS4 (-Cys) or RGS8 occurred
